This is a sample that favours compounds with a hit; in the whole collection about 1.3% have one here.
Diaph inh CS = counter-screen for diaphorase-based assays: diaphorase inhibitors and chemical oxidizers | inhibition, % at 20 µM | diaphorase resazurin-to-resorufin fluorescence, NADH, 16 min; bacterial (C. kluyveri) enzyme, not human | AID 1217 | 0.69% of 190,000 active;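 active means primary screen inhibition at 20 µM above a set limit, cut at about 50% in these data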
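Test system: bacterial diaphorase enzyme (C. kluyveri); Quantity: 0.14 U/mL diaphorase, enzyme working solution; Times: reaction incubation of 16 min at room temperature; Measured by: fluorescence of resorufin formed from resazurin, Ex 544/Em 590 nm; Benchmarks: positive control minus NADH, DMSO neutral control.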
HKDC1 inhibitor = HKDC1 (human) hexokinase inhibition; Q2TB90; recombinant HKDC1, G6PDH/diaphorase resazurin coupled fluorescence; inhibition, % at 20 µM; 0.16% of 340,000 active;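 active means inhibition above about 35% when tested at 20 µM, limit read from the data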
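Test system: recombinant HKDC1 (HK5) hexokinase enzyme, produced in-house; Amount: enzyme 5 µg/mL final; Buffer or medium: Tris pH 8.0 buffer with MgCl2, Tween-20, BSA, BME; Reagent: glucose and ATP substrates; Doses: 20 µM test compound, 1% DMSO; Incubation: 90 min reaction incubation at room temperature, dark; Detection: resorufin fluorescence at 613 nm.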
G6PDH counter = inhibits Leuconostoc G6PDH, flagging false hits in G6PDH-based assays | Purified L. mesenteroides G6PDH, diaphorase/resazurin coupled fluorescence, 45 min | inhibition, % at 5 µM | 0.12% of 200,000 active | AID 1020; in the data active means inhibition above about 50%
Tb hexokinase = T. brucei hexokinase 1 inhibition | inhibition, % at 10 µM | AID 1430 | 0.11% of 220,000 active | recombinant TbHK1, G6PDH-coupled NADH A340;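 active means inhibition of 50% or more in the single-dose primary screen; inactive means inhibition below 50%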
PfGluPho inh = PfG6PD (Plasmodium falciparum) enzyme inhibition | PfGluPho enzyme, NADPH resazurin-diaphorase fluorescence | inhibition, % at 20 µM | 0.78% of 350,000 active | AID 504690;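 active means inhibition reaching at least a set limit at 20 µM in the primary screen, cut at about 59% in these data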
Large screens that a line does not name were inactive.

CC1=CC(=O)c2ccccc2C1=O	G6PDH counter 61
COc1cc(/C=C2/SC(=S)NC2=O)ccc1OS(=O)(=O)c1ccc(C)cc1	Diaph inh CS 50.0
Cc1sc(-c2ccccn2)nc1OC(=O)c1ccc(Cl)c(Cl)c1	none
CCOc1ccc(-n2c(=S)sc3c(=O)[nH]c(SCC(=O)NCc4ccco4)nc32)cc1	none
Cc1ccc(NCC(=O)N=Nc2c(O)[nH]c3ccc([N+](=O)[O-])cc23)cc1	none (no result: Diaph inh CS, G6PDH counter)
O=C1Nc2ccccc2C1Cc1ccccc1 (centres undefined)	none (no result: Diaph inh CS, G6PDH counter)
CCOc1ccc2c(c1)C(C)=CC(C)(C)N2C(=O)Nc1ccccc1	PfGluPho inh 78
CC(=O)c1c(N2CCCC2)nc(=S)n(-c2ccccc2)c1C	Diaph inh CS 54
Cc1ccc(CNC(=O)COC(=O)CCOc2ccc(C)cc2)cc1	none (no result: Diaph inh CS, G6PDH counter, Tb hexokinase)
CC(C)CCSc1cc(NCCO)c([N+](=O)[O-])c2nonc12	Diaph inh CS 80
O=C(CN1CC(=O)Oc2ccccc21)OCC(=O)c1ccc(F)cc1	Diaph inh CS 51.4
Cc1ccc(C)c(OCCCC(=O)Nc2ccc(N3CCOCC3)cc2)c1	none (no result: HKDC1 inhibitor, PfGluPho inh)
CCn1c(CC(=O)Nc2ccc(C)cc2)n[nH]c1=S	none
Cc1cc(C)c(C#N)c(SCc2[nH]nc3c2C(c2ccc(F)cc2)C(C#N)=C(N)O3)n1 (centres undefined)	none
O=C(NCCOc1ccc(Cl)cc1)C(=O)NCC1CCCO1 (centres undefined)	Diaph inh CS 50.9
CCc1ccc(N2C(=O)Cc3c2nc(N)c(C#N)c3N)cc1	none
Cc1cc(C(=O)CSc2n[nH]c(-c3ccccc3F)n2)c(C)n1Cc1cccs1	Diaph inh CS 50
O=C1OCC2OC(O)C(O)C(O)C2OC(=O)c2cc(O)c(O)c(O)c2-c2c(O)c(O)c3oc(=O)c4c(c(O)c(O)c5oc(=O)c2c3c54)-c2c1cc(O)c(O)c2O (centres undefined)	Tb hexokinase 54 (no result: Diaph inh CS, HKDC1 inhibitor, G6PDH counter, PfGluPho inh)
CCNc1nc(NCC)nc(N/N=C/c2ccc(O)c(O)c2)n1	Diaph inh CS 61
CCOC(=O)c1cn(-c2c(Cl)cccc2Cl)c2cc(Cl)c([N+](=O)[O-])cc2c1=O	Diaph inh CS 52
CCOc1ccc(-n2c(=S)sc3c(=O)[nH]c(SCC(=O)C(C)(C)C)nc32)cc1	Diaph inh CS 67.5
CCC(=O)OCCNc1cc(SCCC(=O)OC)c2nonc2c1[N+](=O)[O-]	Diaph inh CS 71
Cc1ccc(-n2nnc3c(SCC(=O)NCc4ccco4)ncnc32)cc1	Diaph inh CS 57.3
CC(=O)N1CCCc2cc(S(=O)(=O)CCC(=O)N3CCN(c4cccc(C)c4)C(C)C3)ccc21 (centres undefined)	none
CC(C)N1C(=O)/C(=C\c2nc3ccccc3c(=O)[nH]2)c2ccccc21	Diaph inh CS 56
CCn1c(C)c(C(C)=O)c(N2CCN(c3ccccn3)CC2)nc1=S	Diaph inh CS 62
Cc1cccc(NCc2ccc(O)c3ncccc23)c1C	Diaph inh CS 80.3
Cc1cccc(-n2c(-c3csc(C(C)C)c3)n[nH]c2=S)c1	none
Cc1[nH]n(-c2ccccc2)c(=O)c1/C=N/NC(=O)COc1ccccc1[N+](=O)[O-]	Diaph inh CS 53
CCc1ccc(-n2c(=O)c3ccccc3n(CC(=O)C(C)(C)C)c2=O)cc1	none
O=C1C=CC(=O)N1CCCCCCN1C(=O)C=CC1=O	PfGluPho inh 95.0
Cc1cccc(NC(=S)N2CCCCC2)c1	none
COc1ccc(/C=C/C(=O)NC(=S)NNC(=O)c2cccnc2)cc1	Diaph inh CS 75
COc1ccccc1/C=C/C=N/n1c(-c2ccncc2)n[nH]c1=S	Diaph inh CS 65.4
Cc1c(C#N)c2ncnc(N)c2n1-c1ccccc1	none
O=C(NCCCn1ccnc1)C(=O)NCC1OCCN1S(=O)(=O)c1ccccc1 (centres undefined)	none
CN=c1scc(-c2ccccc2F)n1/N=C/c1ccc(O)c(O)c1O	Diaph inh CS 68
CC(=O)c1ccc(OCC(=O)N2CCN(S(=O)(=O)c3ccc(Br)s3)CC2)cc1	none (no result: Diaph inh CS, G6PDH counter, Tb hexokinase)
CC(=O)OCCNc1cc(SC(C)C)c2nonc2c1[N+](=O)[O-]	Diaph inh CS 52
O=C(Cn1cnc2c(nnn2-c2ccccc2)c1=O)NCc1ccco1	none
CCOc1ccc(-c2nnc3ccc(SC(C)C)nn23)cc1	Diaph inh CS 60
O=C(CCN1C(=O)C2C3C=CC(C4CC34)C2C1=O)Oc1cccc2cccnc12 (centres undefined)	G6PDH counter 53
COC(=O)N/N=C\c1c(C)[nH]n(-c2ccccc2)c1=O	none
O=C(CNc1cccc2ccccc12)N/N=C/c1ccc(C(=O)O)cc1	none
CCOC(=O)c1sc(NC(=O)CCc2ccc(OC)cc2)nc1C	none (no result: Diaph inh CS, G6PDH counter, Tb hexokinase)
FC(F)(F)c1cccc(-c2cc(C3CCNCC3)[nH]n2)c1	none (no result: Diaph inh CS, G6PDH counter, Tb hexokinase)
Cc1c(N=Nc2c(-c3ccc([N+](=O)[O-])cc3)[nH]n(C(N)=S)c2=O)cccc1[N+](=O)[O-]	Diaph inh CS 54
CC(=O)Oc1ccc2c(=O)c(Oc3ccccc3)c(C)oc2c1OC(C)=O	Diaph inh CS 65
Cc1snc(SCC(=O)c2ccc(F)cc2)c1C#N	none
CN1OC[C@@H]2CN(Cc3ccccc3)[C@H](c3cccc(-c4ccc(C#N)cc4)c3)C[C@@H]21	none (no result: Diaph inh CS, G6PDH counter, Tb hexokinase)
COc1ccc(-c2csc(NC(=O)c3ccccc3NS(=O)(=O)c3ccc(F)c(F)c3)n2)cc1	Diaph inh CS 53
CC(C)N(C(=O)Nc1ccc2nccnc2c1)C(C)C	Diaph inh CS 65
OCC(CO)(CO)N=Cc1c(O)ccc2ccccc12	Diaph inh CS 57
CC1(C)C(=O)Nc2ccccc2N1C(=O)COC(=O)c1cccnc1	none (no result: Diaph inh CS, G6PDH counter, Tb hexokinase)
Cc1c(C(=O)Nc2ccc(F)cc2)cn2c(nc3ccccc32)c1C#N	none (no result: Diaph inh CS, G6PDH counter)
O=C(O)/C(=C\c1ccc(Cl)c([N+](=O)[O-])c1)c1ccc(S(=O)(=O)N2CCCCC2)s1	Diaph inh CS 60.6
c1cnc2c(c1)ccc1cccnc12	G6PDH counter 53
CC(Sc1nc2ccccc2[nH]1)C(=O)NC1CCCCC1C (centres undefined)	none (no result: Diaph inh CS, G6PDH counter, Tb hexokinase)
Nc1cccc(C(=O)c2ccccc2C(=O)O)c1	none (no result: Diaph inh CS, G6PDH counter, Tb hexokinase)
CC(=O)Oc1cc2oc(=O)cc(C)c2cc1OC(C)=O	Diaph inh CS 52
Cc1cc(-c2n[nH]c(=S)n2/N=C/C=C/c2ccccc2)n[nH]1	Diaph inh CS 50.0
Cc1[nH]c2ccccc2c1CC#N	none (no result: Diaph inh CS, G6PDH counter)
CC1(C)NS(=O)(=O)Oc2ccccc21	none (no result: Diaph inh CS, G6PDH counter, Tb hexokinase)
CN(C)C=Nc1c(Br)cc(Br)c2nonc12	Diaph inh CS 62.0
CC(SCc1ccccc1)C(=O)N/N=C/c1cc2c(cc1Br)OCO2 (centres undefined)	Diaph inh CS 51
CCC(C)[C@@H](C(=O)Nc1ccc2c(c1)OCO2)N1Cc2ccccc2C1=O (some centres undefined)	none
COc1ccc(Br)cc1C(=O)Nc1ccc(O)cc1	none
N#Cc1c(N)nc2c3c(sc(=N)c2c1N)NC(=O)CC3c1ccccc1 (centres undefined)	none

Screening data (PubChem BioAssay)
